The results in this text go back to ChEMBL document CHEMBL4834396, “Molecular Recognition and Imaging of Human Telomeric G-Quadruplex DNA in Live Cells: A Systematic Advancement of Thiazole Orange Scaffold To Enhance Binding Specificity and Inhibition of Gene Expression” (J Med Chem, 2021).

The structures appear in SMILES notation. The source made the active and inactive calls. No cut-off for these calls is given here.

One may read the solubility as how much of the substance goes into solution per volume. A word on the IC50: it is the point on the concentration scale where inhibition reaches its midpoint.

The test system of one data set is rRNA. The data set is described as follows: Binding affinity to rRNA (unknown origin) assessed as equilibrium binding constant at 5 uM at 25 degreeC […]. The data set is classed as nucleic-acid assay. The method, boiled down: (§1)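 Fluorescence titration: ligand 5 μM in 10 mM Tris-HCl pH 7.4 with 60 mM KCl, nucleic acid added until saturation, 25 °C. Keq from nonlinear fit of F/F0 to an independent-site model.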

The test system of data set [1] is Quadruplex DNA. Nature of the data set: Binding affinity to c-myc promoter G-quadruplex DNA Pu22 (unknown origin) assessed as equilibrium binding constant at 5 uM at 25 degreeC by […]. Format: nucleic-acid assay. A digest of the protocol:
as §1

The subject of data set [2] is Quadruplex DNA. The data set is described as follows: Binding affinity to telomeric Telo21 G-quadruplex DNA (unknown origin) assessed as equilibrium binding constant at 5 uM at 25 degreeC by […]. The data set is classed as nucleic-acid assay. A digest of the protocol:
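Fluorescence titration: ligand at 5 μM in 10 mM Tris-HCl, pH 7.4, with 60 mM KCl, 25 °C. DNA was added slowly until saturation. Keq was obtained by nonlinear fitting of F/F0 to an independent-site model.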

Data set [3] has as its system Quadruplex DNA. Nature of the data set: Binding affinity to telomeric Htg24 G-quadruplex DNA (unknown origin) assessed as equilibrium binding constant at 5 uM at 25 degreeC by […]. The data set is classed as nucleic-acid assay. A digest of the protocol: as §1
Data set [4] is described as follows: Water solubility of compound at 25 degreeC. Format: physicochemical. The method, boiled down: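 Solubility in water measured at 25 °C.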
For data set [5], the system named is Quadruplex DNA. The data set is described as follows: Stabilization of telomeric Htg24 G-quadruplex DNA (unknown origin) assessed as inhibition of DNA amplification at 20 uM by PCR analysis. The data set is classed as nucleic-acid assay. The method, boiled down: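 Taq polymerase stop assay: Htg24 or its non-G4 mutant template (5 μM) with 2 μM of each oligomer, […] and ligand at 0–20 μM. Cycling was 94 °C for 5 min, then 30 cycles of 94/56/72 °C at 30 s each. Products were resolved on 15% PAGE and stained with SYBR Gold.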

In data set [6] the test system is Quadruplex DNA. Nature of the data set: Binding affinity to telomeric Htg24 G-quadruplex DNA (unknown origin) assessed as fluorescence quantum yield by fluorescence spectrophotometric method. The data set is classed as nucleic-acid assay. A digest of the protocol:
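Fluorescence quantum yield determined against fluorescein (Φ = 0.95) in 1% NaOH ethanol. Five increasing ligand concentrations added to fixed DNA, with absorbance and emission recorded for each.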

Data set [7] deals with Quadruplex DNA. Nature of the data set: Binding affinity to telomeric Htg24 G-quadruplex DNA (unknown origin) assessed as emission wavelength at 480 to 483 nm at pH 7.4 by spectrophotometric method. The data set is classed as nucleic-acid assay.
For data set [8], the system named is HeLa. Nature of the data set: Downregulation of hTERT mRNA expression in human HeLa cells at 5 to 20 uM by qRT-PCR analysis. The data set is classed as functional, cell-based. The settings on record: dose 5-20 µM. The method, boiled down: (§2)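 HeLa cells were treated with graded compound concentrations, then incubated 36 h. RNA was extracted with Trizol/chloroform, reverse transcribed and quantified by qRT-PCR. GAPDH served as internal control, with relative expression by the ΔΔCt method; three independent experiments, mean ± SD.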
On the technique in general: In qPCR the cycle at which signal appears reflects the starting amount.

For data set [9], the system named is HeLa. The data set is described as follows: Downregulation of hTERC mRNA expression in human HeLa cells at 5 to 20 uM by qRT-PCR analysis. The settings on record: dose 5-20 µM. Format: functional, cell-based. The method, boiled down: as §2
A further data set concerns PC-3. Nature of the data set: Antiproliferative activity against human PC-3 cells assessed as reduction in cell viability […] by MTT assay. The data set is classed as functional, cell-based. (In general: Formazan colour is commonly taken as a measure of viable cells.)
For the next data set, the system named is HepG2. The data set is described as follows: Antiproliferative activity against human HepG2 cells assessed as reduction in cell viability […] by MTT assay. Format: functional, cell-based.
The next data set relates to MCF7. The data set is described as follows: Antiproliferative activity against human MCF7 cells assessed as reduction in cell viability […] by MTT assay. The data set is classed as functional, cell-based.
Another data set relates to U-87 MG. The data set is described as follows: Antiproliferative activity against human U87 cells assessed as reduction in cell viability […] by MTT assay. The data set is classed as functional, cell-based, U-87MG ATCC.
The subject of data set [10] is HeLa. The data set is described as follows: Antiproliferative activity against human HeLa cells assessed as reduction in cell viability […] by MTT assay. Format: functional, cell-based.
Another data set concerns 16HBE14o-. Nature of the data set: Cytotoxicity against human 16HBE14o- cells assessed as cell viability incubated for 48 hrs by MTT assay. The settings on record: 36 h, in the assay text read “36 hrs” for “48 hrs”. Format: cell-based. A digest of the protocol: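 Cells were plated and grown 48 h at 37 °C, 5% CO2, in DMEM with 10% FBS. They were then given graded ligand concentrations for 36 h and treated with MTT (5 mg/ml) for 4 h in the dark. Formazan was dissolved in DMSO and absorbance read at 577 nm. IC50 was taken from a sigmoidal dose–response fit; three independent experiments.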

In data set [11] the test system is Quadruplex DNA. The data set is described as follows: Binding affinity to telomeric Htg24 G-quadruplex DNA (unknown origin) assessed as stroke shift under at 480 to 483 nm at pH 7.4 by spectrophotometric method.
For a further data set, the system named is DNA. Nature of the data set: Binding affinity to ds26 DNA (unknown origin) assessed as equilibrium binding constant at 5 uM at 25 degreeC by […]. Format: nucleic-acid assay. A digest of the protocol: as §1
Data set [12] relates to HeLa. Nature of the data set: Induction of cellular senescence in human HeLa cells assessed as positive SA-beta-Gal cells at 0.5 to 4 uM incubated for 18 days by inverted fluorescence microscopic analysis. Format: functional, cell-based. As to conditions: dose 0.5-4 µM, time 18.0 day. The method, boiled down: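 HeLa cells were exposed to compound for 18 days, with drug-containing medium replaced every three days. Cells were then fixed 15 min at room temperature and stained for β-galactosidase at 37 °C overnight. Stained cells were examined under an inverted microscope.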

The subject of data set [13] is Quadruplex DNA. Nature of the data set: Displacement of 2-((E)-4-(Dimethylamino)styryl)-1-methyl-4-((Z)-(3-(3-morpholinopropyl)benzo[d]thiazol-2(3H)-ylidene)methyl)quinolin-1-ium iodide from telomeric Htg24 G4 quadruplex DNA in human U87 cells assessed as decrease in fluorescence intensity at 5 to 20 uM by competition binding assay. Format: cell-based. The settings on record: dose 5-20 µM. A digest of the protocol:
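Live U87 cells were stained with probe at 5 μM plus DAPI and co-treated with BRACO19 at 5, 10, 15 or 20 μM. Confocal imaging used excitation at 488 or 571 nm for the probe and 402 nm for DAPI. Nuclear spot intensity was compared across concentrations.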

For `CC1CCN(CCCN2/C(=C/c3cc(/C=C/c4ccc(C#N)cc4)[n+](C)c4ccccc34)Sc3ccccc32)CC1.[I-]`, the Kb in the data set on rRNA was determined as 786000 M⁻¹; in the data set with Quadruplex DNA [1], 983000 M⁻¹; in the data set with Quadruplex DNA [2], 957000 M⁻¹; in the data set with Quadruplex DNA [3], 902000 M⁻¹. This molecule returned a solubility in data set [4] of 82.7 µM.

For `CC1CCN(CCCN2/C(=C/c3cc(/C=C/c4ccc(N(C)C)cc4)[n+](C)c4ccccc34)Sc3ccccc32)CC1.[I-]`, the result with Quadruplex DNA [5], in the data set on HeLa [8] and in the data set with HeLa [9] was Active. Further, in the data set on rRNA, the Kb came to 840000 M⁻¹. The Activity was determined as 0.317 in the data set with Quadruplex DNA [6], 648 nm in the data set with Quadruplex DNA [7] and 165 nm in the data set with Quadruplex DNA [11]. Moreover, the half-maximal inhibitory concentration (IC50) with PC-3 came to 14.6 µM; in the data set with HepG2 it was 11 µM; in the data set with MCF7, 12.6 µM; in the data set on U-87 MG, 14.7 µM; in the data set with HeLa [10], 21.2 µM; in the data set with 16HBE14o- it was 34.8 µM. This molecule also gave a solubility in data set [4] of 105 µM.

In the case of `CC1CCN(CCCN2/C(=C/c3cc(/C=C/c4ccc(N(c5ccccc5)c5ccccc5)cc4)[n+](C)c4ccccc34)Sc3ccccc32)CC1.[I-]`, the Kb in the data set on DNA was 154000 M⁻¹; with Quadruplex DNA [1] it was 907000 M⁻¹; with Quadruplex DNA [2] it was 785000 M⁻¹; in the data set on Quadruplex DNA [3], 722000 M⁻¹. Moreover, in data set [4], the solubility came to 77.2 µM.

Regarding `CC1CCN(CCCN2/C(=C/c3cc(/C=C/c4ccc(O)cc4)[n+](C)c4ccccc34)Sc3ccccc32)CC1.[I-]`, the Kb in the data set with Quadruplex DNA [1] was 550000 M⁻¹. This molecule also yielded a solubility in [4] of 147 µM.

For `CSc1ccc(/C=C/c2cc(/C=C3\Sc4ccccc4N3CCCN3CCC(C)CC3)c3ccccc3[n+]2C)cc1.[I-]`, the Kb with DNA was found to be 755000 M⁻¹; with rRNA, 787000 M⁻¹; with Quadruplex DNA [1], 766000 M⁻¹; in the data set with Quadruplex DNA [2], 650000 M⁻¹; with Quadruplex DNA [3] it was 689000 M⁻¹. This molecule gave a solubility in data set [4] of 98.4 µM.

In the case of `C[n+]1c(/C=C/c2ccc(C#N)cc2)cc(/C=C2\Sc3ccccc3N2CCCN2CCOCC2)c2ccccc21.[I-]`, the Kb with DNA stood at 379000 M⁻¹; with rRNA, 501000 M⁻¹; in the data set with Quadruplex DNA [1] it was 443000 M⁻¹; in the data set with Quadruplex DNA [2], 722000 M⁻¹; with Quadruplex DNA [3] it was 505000 M⁻¹. This molecule also yielded a solubility in data set [4] of 83 µM.

As to `CN(C)c1ccc(Nc2c3ccc(NC(=O)CCN4CCCC4)cc3nc3cc(NC(=O)CCN4CCCC4)ccc23)cc1`, the outcome in the data set on Quadruplex DNA [5], with HeLa [8], in the data set with HeLa [9], in the data set on HeLa [12] and in the data set on Quadruplex DNA [13] was Active.

As to `CSc1ccc(/C=C/c2cc(/C=C3\Sc4ccccc4N3CCCN3CCOCC3)c3ccccc3[n+]2C)cc1.[I-]`, the result in the data set on Quadruplex DNA [5], with HeLa [8] and in the data set with HeLa [9] was inactive. Moreover, the Kb with DNA amounted to 657000 M⁻¹; with rRNA, 764000 M⁻¹; in the data set with Quadruplex DNA [1] it was 486000 M⁻¹; with Quadruplex DNA [2], 301000 M⁻¹; in the data set with Quadruplex DNA [3] it was 325000 M⁻¹. The IC50 came out at 91.1 µM in the data set with PC-3; 96.5 µM in the data set with HepG2; 105 µM with MCF7; 96.8 µM in the data set with U-87 MG; 90.3 µM with HeLa [10]; 58 µM in the data set with 16HBE14o-. The molecule further registered a solubility in data set [4] of 87.3 µM.

On to `C[n+]1c(/C=C/c2ccc(O)cc2)cc(/C=C2\Sc3ccccc3N2CCCN2CCOCC2)c2ccccc21.[I-]`, for which the Kb in the data set with Quadruplex DNA [2] came to 965000 M⁻¹. Further, the solubility in [4] worked out at 167 µM.

In the case of `C[n+]1c(/C=C/c2ccc(N(c3ccccc3)c3ccccc3)cc2)cc(/C=C2\Sc3ccccc3N2CCCN2CCOCC2)c2ccccc21.[I-]`, the Kb in the data set on DNA amounted to 272000 M⁻¹; in the data set on Quadruplex DNA [1], 645000 M⁻¹; with Quadruplex DNA [2], 523000 M⁻¹; in the data set with Quadruplex DNA [3], 490000 M⁻¹. Besides, the solubility in data set [4] worked out at 70.7 µM.
